# According to ChEMBL document CHEMBL1149132, “Structure-activity study of the ORL1 antagonist Ac-Arg-D-Cha-Qaa-D-Arg-D-p-ClPhe-NH2” (J Med Chem, 2004):
# Key:
# Format in all cases: cell-based
# Mu-type opioid receptor = Mu-type opioid receptor (Homo sapiens, UniProt P35372); experiment: Binding affinity against human Opioid receptor mu 1 (hMOR) was determined using [3H]diprenorphine in vitro transfected to COS-1 cells
# Outline: (§1)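 Competition binding with [3H]diprenorphine on membrane homogenates of COS-1 cells transiently transfected with human MOR or human DOR. Ki given as mean ± SEM from two or more separate experiments done in duplicate.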
# [1] = target: Delta-type opioid receptor (Homo sapiens, UniProt P41143); experiment: Binding affinity against human opioid receptor delta 1 was determined using [3H]diprenorphine in vitro transfected to COS-1 cells; outline: as §1
# Sequence of Delta-type opioid receptor (P41143 whole entry): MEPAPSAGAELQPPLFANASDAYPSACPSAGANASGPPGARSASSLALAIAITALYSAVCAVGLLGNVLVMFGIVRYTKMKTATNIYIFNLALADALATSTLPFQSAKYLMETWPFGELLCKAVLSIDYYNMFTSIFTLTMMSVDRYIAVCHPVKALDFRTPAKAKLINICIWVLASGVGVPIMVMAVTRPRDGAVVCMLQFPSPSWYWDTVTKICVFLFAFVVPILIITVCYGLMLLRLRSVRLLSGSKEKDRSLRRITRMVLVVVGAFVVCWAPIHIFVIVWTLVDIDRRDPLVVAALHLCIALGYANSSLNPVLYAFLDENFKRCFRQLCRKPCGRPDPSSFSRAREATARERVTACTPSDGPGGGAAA
# [2] = target: Kappa-type opioid receptor (Homo sapiens, UniProt P41145); experiment: Binding affinity against human Opioid receptor kappa 1 (hKOR) was determined using [3H]diprenorphine in vitro in CHO cells
# Sequence of Kappa-type opioid receptor (P41145 whole entry): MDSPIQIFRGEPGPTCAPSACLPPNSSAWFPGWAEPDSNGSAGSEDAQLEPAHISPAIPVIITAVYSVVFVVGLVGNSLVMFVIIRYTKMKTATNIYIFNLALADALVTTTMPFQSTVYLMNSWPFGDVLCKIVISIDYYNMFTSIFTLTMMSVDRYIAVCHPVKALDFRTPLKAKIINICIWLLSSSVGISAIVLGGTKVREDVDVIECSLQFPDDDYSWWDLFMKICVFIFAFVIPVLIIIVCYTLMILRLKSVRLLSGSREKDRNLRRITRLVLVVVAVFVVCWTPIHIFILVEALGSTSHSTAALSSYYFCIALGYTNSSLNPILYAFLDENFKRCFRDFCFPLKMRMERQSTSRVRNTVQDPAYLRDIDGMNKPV
# Outline: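 Competition binding with [3H]diprenorphine on membrane homogenates of CHO cells stably expressing recombinant human KOR. Ki reported as mean ± SEM of two or more separate experiments, each run in duplicate.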
# Nociceptin receptor = Nociceptin receptor (Homo sapiens, UniProt P41146); experiment: Binding affinity against human opioid receptor like 1 (hORL) was determined using [leucyl-3H]nociceptin in vitro in CHO cells
# Sequence of Nociceptin receptor (P41146 whole entry): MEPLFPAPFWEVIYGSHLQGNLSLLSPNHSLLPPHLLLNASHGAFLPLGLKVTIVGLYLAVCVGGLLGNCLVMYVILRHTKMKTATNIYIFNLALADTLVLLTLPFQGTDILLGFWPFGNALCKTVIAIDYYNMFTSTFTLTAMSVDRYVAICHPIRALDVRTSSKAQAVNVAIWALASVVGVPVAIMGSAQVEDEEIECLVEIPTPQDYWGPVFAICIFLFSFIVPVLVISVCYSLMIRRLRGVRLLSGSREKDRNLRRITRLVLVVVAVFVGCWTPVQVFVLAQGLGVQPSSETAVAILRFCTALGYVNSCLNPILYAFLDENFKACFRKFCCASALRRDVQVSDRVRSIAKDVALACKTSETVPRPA
# Outline: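 Displacement of [leucyl-3H]nociceptin from membrane homogenates of CHO cells stably expressing recombinant human ORL1. Ki values are means ± SEM of two or more independent experiments, each in duplicate.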
# Sequence of Mu-type opioid receptor (P35372 whole entry): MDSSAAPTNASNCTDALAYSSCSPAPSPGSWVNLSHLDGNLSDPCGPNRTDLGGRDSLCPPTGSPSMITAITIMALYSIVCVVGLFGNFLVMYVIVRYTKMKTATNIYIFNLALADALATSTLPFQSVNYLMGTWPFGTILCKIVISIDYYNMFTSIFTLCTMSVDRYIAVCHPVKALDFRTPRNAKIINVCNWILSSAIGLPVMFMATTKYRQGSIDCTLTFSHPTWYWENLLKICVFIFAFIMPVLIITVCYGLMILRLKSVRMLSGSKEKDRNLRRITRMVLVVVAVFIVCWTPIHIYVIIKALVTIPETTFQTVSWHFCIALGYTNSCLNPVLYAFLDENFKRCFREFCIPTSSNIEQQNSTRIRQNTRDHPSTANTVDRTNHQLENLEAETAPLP
SMILES,Ki (Mu-type opioid receptor),Ki [1],Ki [2],Ki (Nociceptin receptor)
CC(=O)N[C@@H](CCCN=C(N)N)C(=O)N[C@H](CC1CCCCC1)C(=O)N[C@H]1CC[C@@H]2SC[C@@H](C(=O)N[C@H](CCCN=C(N)N)C(=O)NC(Cc3ccc(Cl)cc3)C(N)=O)N2C1=O (stereo not given in full),53 nM,222 nM,78 nM,34 nM
CC(=O)N[C@@H](CCCN=C(N)N)C(=O)N[C@H](CC1CCCCC1)C(=O)N[C@H]1CC[C@H]2CCC[C@@H](C(=O)N[C@H](CCCNC(N)=O)C(=O)N[C@H](Cc3ccc(Cl)cc3)C(N)=O)N2C1=O,> 5000 nM,> 5000 nM,> 5000 nM,> 5000 nM
CC(=O)N[C@@H](CCCN=C(N)N)C(=O)N[C@H](CC1CCCCC1)C(=O)N[C@H]1CC[C@H]2CCC[C@@H](C(=O)N[C@H](CCCN=C(N)N)C(=O)N[C@H](Cc3ccc(Cl)cc3)C(N)=O)N2C1=O,90 nM,> 5000 nM,105 nM,27 nM
CC(=O)N[C@@H](CCCNC(N)=O)C(=O)N[C@H](CC1CCCCC1)C(=O)N[C@H]1CC[C@H]2CCC[C@@H](C(=O)N[C@H](CCCN=C(N)N)C(=O)N[C@H](Cc3ccc(Cl)cc3)C(N)=O)N2C1=O,2560 nM,> 5000 nM,4270 nM,72 nM
CC(=O)N[C@@H](CCCN=C(N)N)C(=O)N[C@H](CC1CCCCC1)C(=O)N[C@H]1CC[C@H]2CCC[C@@H](C(=O)N[C@H](CCCNC(N)=O)C(N)=O)N2C1=O,> 5000 nM,> 5000 nM,> 5000 nM,> 5000 nM
